The text below walks through data of paper PMC7302971 (Bioorganic chemistry, 2020).

As usually defined, the IC50 is the concentration that gives 50% inhibition. In general, CC50 refers to the concentration that lowers cell viability or growth by half.

One data set has as its target T1, HDAC8 (Homo sapiens, UniProt Q9BY41).
T1 sequence (Q9BY41 1-377): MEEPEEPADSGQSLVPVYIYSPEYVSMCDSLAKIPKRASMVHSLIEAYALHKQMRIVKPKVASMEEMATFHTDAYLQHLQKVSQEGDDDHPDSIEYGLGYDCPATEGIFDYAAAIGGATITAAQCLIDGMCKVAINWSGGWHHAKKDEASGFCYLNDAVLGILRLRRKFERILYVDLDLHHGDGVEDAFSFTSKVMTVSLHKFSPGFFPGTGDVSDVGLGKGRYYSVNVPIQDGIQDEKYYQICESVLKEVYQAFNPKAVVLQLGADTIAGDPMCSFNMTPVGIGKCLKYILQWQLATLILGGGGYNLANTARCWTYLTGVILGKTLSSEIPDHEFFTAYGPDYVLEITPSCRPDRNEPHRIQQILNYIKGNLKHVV
Description: HDAC enzyme activity assay. The data set is classed as biochemical. The conditions noted are these: for remaining activity at 50 µM: read-out: Residual HDAC8 activity at 50 μM. The essentials:
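HDAC4 and HDAC8 were in-house recombinant enzymes. Each was preincubated with inhibitor, either a single 50 μM screen or serial dilutions, for 60 min at 30 °C in Tris-HCl pH 8.0/KCl/Pluronic buffer. Substrate was 20 μM Boc-Lys(trifluoroacetyl)-AMC for 60 min at 30 °C, stopped with 1.7 μM SATFMK, and developed with trypsin. AMC fluorescence was read at 350/450 nm and reported as residual activity or as IC50 from a four-parameter logistic fit.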

The target of the next data set is T2, HDAC6 (Homo sapiens, UniProt Q9UBN7).
T2 sequence (Q9UBN7 1-1215): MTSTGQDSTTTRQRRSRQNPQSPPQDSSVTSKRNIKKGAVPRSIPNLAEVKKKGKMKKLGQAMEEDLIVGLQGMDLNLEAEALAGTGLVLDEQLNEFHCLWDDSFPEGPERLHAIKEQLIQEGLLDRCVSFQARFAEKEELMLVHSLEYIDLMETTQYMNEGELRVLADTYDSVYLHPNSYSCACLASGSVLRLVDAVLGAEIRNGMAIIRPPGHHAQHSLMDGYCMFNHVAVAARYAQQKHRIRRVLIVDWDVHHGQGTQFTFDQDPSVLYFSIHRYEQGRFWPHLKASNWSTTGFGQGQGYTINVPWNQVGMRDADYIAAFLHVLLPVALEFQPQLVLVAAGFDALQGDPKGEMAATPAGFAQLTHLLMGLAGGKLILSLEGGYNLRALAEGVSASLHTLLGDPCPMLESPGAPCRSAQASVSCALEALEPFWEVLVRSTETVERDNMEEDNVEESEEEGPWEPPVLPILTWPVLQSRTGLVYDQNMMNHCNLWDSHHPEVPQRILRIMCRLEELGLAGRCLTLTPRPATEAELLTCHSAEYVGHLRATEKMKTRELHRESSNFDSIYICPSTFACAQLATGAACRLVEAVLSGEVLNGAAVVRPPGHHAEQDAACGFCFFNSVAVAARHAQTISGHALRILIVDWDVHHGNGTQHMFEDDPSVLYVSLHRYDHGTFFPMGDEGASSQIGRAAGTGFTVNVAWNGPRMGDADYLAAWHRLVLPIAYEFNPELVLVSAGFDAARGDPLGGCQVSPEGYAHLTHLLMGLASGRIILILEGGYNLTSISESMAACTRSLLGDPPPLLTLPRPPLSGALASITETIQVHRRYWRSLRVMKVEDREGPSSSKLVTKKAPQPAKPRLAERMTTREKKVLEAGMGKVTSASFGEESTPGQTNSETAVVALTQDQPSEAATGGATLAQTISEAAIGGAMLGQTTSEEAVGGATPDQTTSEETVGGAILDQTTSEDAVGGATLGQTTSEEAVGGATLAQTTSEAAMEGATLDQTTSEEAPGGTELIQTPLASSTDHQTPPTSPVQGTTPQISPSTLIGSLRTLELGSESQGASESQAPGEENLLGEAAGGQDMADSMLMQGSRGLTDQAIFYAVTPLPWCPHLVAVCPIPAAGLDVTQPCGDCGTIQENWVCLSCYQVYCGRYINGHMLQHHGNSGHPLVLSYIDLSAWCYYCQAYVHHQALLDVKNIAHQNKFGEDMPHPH
As to the kind of experiment: HDAC enzyme activity assay. In kind it is biochemical. The method in brief: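 Commercial enzyme was preincubated with serial inhibitor dilutions for 60 min at 30 °C in 25 mM Tris-HCl pH 8.0, 75 mM KCl and 0.001% Pluronic F-127. Reaction was started with 50 μM Boc-Lys(acetyl)-AMC, run 60 min at 30 °C, and stopped with 4.17 μM SAHA. Trypsin (0.4 mg/ml) released AMC, read at Ex 350/Em 450 nm. IC50 came from a four-parameter logistic fit.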

A short description of data set [1]: MTT cell viability assay, normal WBCs. The conditions noted are these: human. In kind it is cell-based. The method in brief:
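Human WBCs were isolated from diluted blood on HiSep density medium (400 × g, 30 min, room temperature). Mononuclear cells were PBS-washed, RBC-lysed for 5 min, washed again and kept in RPMI 1640 at 37 °C in 5% CO2. Cells were seeded at about 5×10³ per well and exposed to test compound at 2.5–100 μM for 48 h.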
(Tetrazolium dyes change colour on reduction, which living cells bring about.)

A further data set deals with GLUT5. As to the kind of experiment: GLUT transport inhibition assay in hxt0 yeast cells. The data set is classed as cell-based, human. The conditions noted are these: 50 μM compound, 10 mM C14-fructose. The method in brief: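 Human GLUT4 was expressed in VW4000fgy1erg4 yeast (1% maltose, then 0.2% glucose, SC-uracil). GLUT5 was expressed in VW4000 (YEP with 2% maltose and G418, then 2% fructose). PBS-washed cells were exposed to 50 μM test compound. Uptake of 14C-glucose (5 mM, GLUT4) or 14C-fructose (10 mM, GLUT5) ran 10 min, followed by quench, filtration and scintillation counting. Activity was relative to 1% DMSO and to saturating phloretin (GLUT4) or MSNBA (GLUT5). Triplicates.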

A short description of data set [2]: DNS assay on normal human fibroblast. The data set is classed as cell-based. The conditions noted are these: HS27 normal fibroblasts. The essentials:
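HS27 fibroblasts were tested by DNS imaging after exposure to test compound. Hoechst 33342, which stains all nuclei, and PI, which enters only membrane-compromised cells, were added before imaging.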

Consider `Cc1c(NC(=O)CN2C(=O)SC(=Cc3ccccn3)C2=O)c(=O)n(-c2ccccc2)n1C` [Compound P10, N-(1,5-dimethyl-3-oxo-2-phenyl-2,3-dihydro-1H-pyrazol-4-yl)-2-(2,4-dioxo-5-(pyridin-2-ylmethylene)thiazolidin-3-yl)acetamide], for which, on HDAC8, the IC50 is 23 ± 1.1 µM and the remaining activity at 50 µM is 17%. For the same molecule, the midpoint of inhibition against HDAC6, the IC50, lay at 26 µM.

As for `O=C(CN1C(=O)SC(=Cc2ccccn2)C1=O)Nc1nc2ccccc2s1` [Compound P19, N-(benzo[d]thiazol-2-yl)-2-(2,4-dioxo-5-(pyridin-2-ylmethylene)thiazolidin-3-yl)acetamide], at HDAC8, it took 9.3 ± 1 µM to reach half-maximal inhibition (IC50) and the remaining activity at 50 µM amounted to 22%. In data set [1], half-maximal cytotoxicity (CC50 at 48 h) was put at 104 µM. This molecule also displayed an IC50 against HDAC6 of 17 µM. For the same molecule, the “relative transport activity of GLUT5” value with GLUT5 is recorded as “ineffective”. Also, in data set [2], half-maximal cytotoxicity (CC50) was put at 105 µM.
